Test results reported in ChEMBL document CHEMBL1138278, “Aromatic amide derivatives of 5,6-dimethoxy-2,3-dihydro-1H-inden(-1-yl)acetic acid as anti-inflammatory agents free of ulcerogenic liability” (Bioorg Med Chem Lett, 2007).

Key:
Rattus norvegicus [1] = test: Antiinflammatory activity in Wistar rat assessed as inhibition of carrageenan-induced paw edema at 100 mg/kg, after 1 hr; assay type: functional
How it was run: (§1)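 Male Wistar rats (170 ± 20 g) dosed orally: test agents at 100 mg/kg, reference at 10 mg/kg. One hour later, 0.1 ml of 1% carrageenan injected subplantar into the right hind paw.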

Rattus norvegicus [2] = test: Antiinflammatory activity in Wistar rat assessed as inhibition of carrageenan-induced paw edema at 100 mg/kg, after 2 hrs; assay type: functional; how it was run: as §1
Rattus norvegicus [3] = test: Antiinflammatory activity in Wistar rat assessed as inhibition of carrageenan-induced paw edema at 100 mg/kg, after 3 hrs; assay type: functional; how it was run: as §1
Rattus norvegicus [4] = test: Antiinflammatory activity in Wistar rat assessed as inhibition of carrageenan-induced paw edema at 100 mg/kg, after 4 hrs; assay type: functional; how it was run: as §1
Rattus norvegicus [5] = test: Antiinflammatory activity in Wistar rat assessed as inhibition of carrageenan-induced paw edema at 100 mg/kg, after 6 hrs; assay type: functional; how it was run: as §1
Rattus norvegicus [6] = test: Antiinflammatory activity in Wistar rat assessed as inhibition of carrageenan-induced paw edema at 100 mg/kg, after 24 hrs; assay type: functional; how it was run: as §1
Mus musculus [7] = test: Analgesic activity in Swiss Albino mouse assessed as number of acetic acid-induced writhing at 100 mg/kg, po after 1 hr relative to control; assay type: functional
How it was run: (§2)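 Mice dosed orally; one hour later injected i.p. with 1% v/v acetic acid at 0.1 ml/10 g. Writhings counted over 15 min, starting five minutes after injection. Means ± SEM, n = 6; p < 0.05 versus control group.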

Mus musculus [8] = test: Analgesic activity in Swiss Albino mouse assessed as inhibition of acetic acid-induced writhing responses at 100 mg/kg, po after 1 hr; assay type: functional; how it was run: as §2
Rattus norvegicus [9] = test: Toxicity in 24 hrs fasted Wistar rat assessed as ulcer index at 100 mg/kg, po after 6 hrs; assay type: organism-based; design: dose 100 mg/kg, route oral; settings: in vivo
How it was run: (§3)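 Male Wistar rats (175 ± 25 g) fasted 24 h and dosed orally. Acute arm: test agents at 100 mg/kg, indomethacin at 30 mg/kg; rats killed after 6 h, stomachs opened along the greater curvature and scored for ulcers. Chronic arm: 14-day dosing, stomachs examined post mortem at the end of the arthritis study. Ulcer index means ± SEM, n = 4.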

Rattus norvegicus [10] = test: Antipyretic activity against LPS-induced pyresis in Wistar rat assessed as change in rectal temperature at 100 mg/kg, po after 1 hr; assay type: functional
How it was run: (§4)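 Male Wistar rats (170 ± 20 g) dosed orally: test agents at 100 mg/kg, indomethacin and aspirin at 10 mg/kg and 100 mg/kg. Half an hour later, LPS in apyrogenic saline given at 100 µg/kg i.p. Rectal temperature taken by telethermometer probe immediately before LPS and hourly from 1 to 7 h after. Change in temperature reported; means ± SEM, n = 6.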

Rattus norvegicus [11] = test: Antipyretic activity against LPS-induced pyresis in Wistar rat assessed as change in rectal temperature at 100 mg/kg, po after 2 hrs; assay type: functional; how it was run: as §4
Rattus norvegicus [12] = test: Antipyretic activity against LPS-induced pyresis in Wistar rat assessed as change in rectal temperature at 100 mg/kg, po after 3 hrs; assay type: functional; how it was run: as §4
Rattus norvegicus [13] = test: Antipyretic activity against LPS-induced pyresis in Wistar rat assessed as change in rectal temperature at 100 mg/kg, po after 4 hrs; assay type: functional; how it was run: as §4
Rattus norvegicus [14] = test: Antipyretic activity against LPS-induced pyresis in Wistar rat assessed as change in rectal temperature at 100 mg/kg, po after 5 hrs; assay type: functional; how it was run: as §4
Rattus norvegicus [15] = test: Antipyretic activity against LPS-induced pyresis in Wistar rat assessed as change in rectal temperature at 100 mg/kg, po after 6 hrs; assay type: functional; how it was run: as §4
Rattus norvegicus [16] = test: Antipyretic activity against LPS-induced pyresis in Wistar rat assessed as change in rectal temperature at 100 mg/kg, po after 7 hrs; assay type: functional; how it was run: as §4
Rattus norvegicus [17] = test: Antiarthritic activity against adjuvant-induced arthritis in Wistar rat assessed as inhibition of paw edema at 100 mg/kg, po on day 3; assay type: functional; settings: 72 h
How it was run: (§5)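 Male Wistar rats (160 ± 10 g) dosed orally once daily for 14 days, from the day before injecting 0.1 ml Freund's complete adjuvant into the subplantar surface of the right hind paw. Paw swelling, including the uninjected left paw, and body weight recorded. Means ± SEM, n = 6; p < 0.05 versus control.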

Rattus norvegicus [18] = test: Antiarthritic activity against adjuvant-induced arthritis in Wistar rat assessed as inhibition of paw edema at 100 mg/kg, po on day 8; assay type: functional; settings: 192 h; how it was run: as §5
Rattus norvegicus [19] = test: Antiarthritic activity against adjuvant-induced arthritis in Wistar rat assessed as inhibition of paw edema at 100 mg/kg, po on day 13; assay type: functional; settings: 312 h; how it was run: as §5
Rattus norvegicus [20] = test: Antiarthritic activity against adjuvant-induced arthritis in Wistar rat assessed as weight change at 100 mg/kg, po; assay type: functional; how it was run: as §5
Rattus norvegicus [21] = test: Toxicity in 24 hrs fasted Wistar rat assessed as ulcer index at 100 mg/kg, po after 14 days; assay type: organism-based; design: dose 100 mg/kg, route oral; settings: in vivo, 336 h; how it was run: as §3

| Structure (SMILES) | inhibition in vivo at 100 mg/kg (Rattus norvegicus [1]) [%] | inhibition in vivo at 100 mg/kg (Rattus norvegicus [2]) [%] | inhibition in vivo at 100 mg/kg (Rattus norvegicus [3]) [%] | inhibition in vivo at 100 mg/kg (Rattus norvegicus [4]) [%] | inhibition in vivo at 100 mg/kg (Rattus norvegicus [5]) [%] | inhibition in vivo at 100 mg/kg (Rattus norvegicus [6]) [%] | Activity (Mus musculus [7]) | inhibition in vivo at 100 mg/kg (Mus musculus [8]) [%] | also measured |
| --- | --- | --- | --- | --- | --- | --- | --- | --- | --- |
| COc1cc2c(cc1OC)C(CC(=O)Nc1ccccc1)CC2 (stereo unspecified) | 31.2 | 32 | 36.2 | 37.5 | 38.9 | 30 | 19.83 | 42.8 |  |
| COc1cc2c(cc1OC)C(CC(=O)Nc1ccccc1C)CC2 (stereo unspecified) | 21.9 | 18 | 26.1 | 25 | 25.9 | 23.3 | 24.3 | 30 |  |
| COc1cc2c(cc1OC)C(CC(=O)Nc1ccc(C)cc1)CC2 (stereo unspecified) | 34.4 | 26 | 34.8 | 32.8 | 37 | 30 | 20.33 | 41.4 | UI (Rattus norvegicus [9]): 0 |
| COc1cc2c(cc1OC)C(CC(=O)Nc1cccc(Cl)c1)CC2 (stereo unspecified) | 31.2 | 28 | 24.6 | 25.8 | 38.9 | 63.3 | 16.83 | 51.5 | Activity (Rattus norvegicus [10]): -0.35 °C; Activity (Rattus norvegicus [11]): -1.62 °C; Activity (Rattus norvegicus [12]): -0.24 °C; Activity (Rattus norvegicus [13]): 0.05 °C; Activity (Rattus norvegicus [14]): 0.23 °C; Activity (Rattus norvegicus [15]): 0.44 °C; Activity (Rattus norvegicus [16]): 0.42 °C; inhibition in vivo at 100 mg/kg (Rattus norvegicus [17]): 37.5%; inhibition in vivo at 100 mg/kg (Rattus norvegicus [18]): 25.8%; inhibition in vivo at 100 mg/kg (Rattus norvegicus [19]): 35.7%; Activity (Rattus norvegicus [20]): 7.21 g; UI (Rattus norvegicus [9]): 0; UI (Rattus norvegicus [21]): 0 |
| COc1cc2c(cc1OC)C(CC(=O)Nc1ccncc1)CC2 (stereo unspecified) | 42.2 | 44 | 42 | 45.3 | 46.3 | 46.7 | 13.83 | 60.1 | Activity (Rattus norvegicus [10]): -0.11 °C; Activity (Rattus norvegicus [11]): -2.23 °C; Activity (Rattus norvegicus [12]): -0.87 °C; Activity (Rattus norvegicus [13]): 0.13 °C; Activity (Rattus norvegicus [14]): 0.35 °C; Activity (Rattus norvegicus [15]): 0.74 °C; Activity (Rattus norvegicus [16]): 0.42 °C; inhibition in vivo at 100 mg/kg (Rattus norvegicus [17]): 17%; inhibition in vivo at 100 mg/kg (Rattus norvegicus [18]): 11.1%; inhibition in vivo at 100 mg/kg (Rattus norvegicus [19]): 19.7%; Activity (Rattus norvegicus [20]): 4.25 g |
| COc1cc2c(cc1OC)C(CC(=O)Nc1ccccn1)CC2 (stereo unspecified) | 25 | 32 | 30.4 | 29.7 | 29.6 | 33.3 | 18 | 48 |  |
| COc1cc2c(cc1OC)C(CC(=O)Nc1cccc(C)c1)CC2 (stereo unspecified) | 37.5 | 29 | 37.7 | 40.6 | 38 | 41.7 | 15.83 | 54.3 | Activity (Rattus norvegicus [10]): -0.19 °C; Activity (Rattus norvegicus [11]): -1.34 °C; Activity (Rattus norvegicus [12]): -0.51 °C; Activity (Rattus norvegicus [13]): 0.22 °C; Activity (Rattus norvegicus [14]): 0.46 °C; Activity (Rattus norvegicus [15]): 0.71 °C; Activity (Rattus norvegicus [16]): 0.82 °C; inhibition in vivo at 100 mg/kg (Rattus norvegicus [17]): 16.5%; inhibition in vivo at 100 mg/kg (Rattus norvegicus [18]): 19.2%; inhibition in vivo at 100 mg/kg (Rattus norvegicus [19]): 20.7%; Activity (Rattus norvegicus [20]): 4.56 g; UI (Rattus norvegicus [21]): 0 |
| COc1ccccc1NC(=O)CC1CCc2cc(OC)c(OC)cc21 (stereo unspecified) | 28.1 | 16 | 21.7 | 23.4 | 24.1 | 30 | 26.17 | 24.5 |  |
| COc1cc2c(cc1OC)C(CC(=O)Nc1cccnc1)CC2 (stereo unspecified) | 25 | 30 | 33.3 | 34.4 | 35.2 | 36.7 | 10.17 | 70.7 |  |
| COc1cc2c(cc1OC)C(CC(=O)Nc1ccc(NC(C)=O)cc1)CC2 (stereo unspecified) | 25 | 18 | 23.2 | 22.7 | 24.1 | 33.3 | 24 | 30.8 |  |
| COc1cc2c(cc1OC)C(CC(=O)O)CC2 (stereo unspecified) | 18.8 | 24 | 27.5 | 23.9 | 20.4 | 26.7 | 19.41 | 44 |  |
| COc1ccc(NC(=O)CC2CCc3cc(OC)c(OC)cc32)cc1 (stereo unspecified) | 34.4 | 18 | 26.1 | 27.3 | 29.6 | 40 | 14.33 | 58.7 | Activity (Rattus norvegicus [10]): -0.12 °C; Activity (Rattus norvegicus [11]): -1.84 °C; Activity (Rattus norvegicus [12]): -0.66 °C; Activity (Rattus norvegicus [13]): -0.15 °C; Activity (Rattus norvegicus [14]): 0.14 °C; Activity (Rattus norvegicus [15]): 0.26 °C; Activity (Rattus norvegicus [16]): 0.43 °C |
| COc1cc2c(cc1OC)C(CC(=O)Nc1ccc(Br)cc1)CC2 (stereo unspecified) | 50 | 40 | 43.5 | 40.6 | 46.3 | 66.7 | 21.67 | 37.5 |  |
| COc1cc2c(cc1OC)C(CC(=O)Nc1ccc([N+](=O)[O-])cc1)CC2 (stereo unspecified) | 37.5 | 36 | 37.7 | 37.5 | 37 | 43.3 | 15.33 | 55.8 | inhibition in vivo at 100 mg/kg (Rattus norvegicus [17]): 27.2%; inhibition in vivo at 100 mg/kg (Rattus norvegicus [18]): 17.7%; inhibition in vivo at 100 mg/kg (Rattus norvegicus [19]): 10.8%; Activity (Rattus norvegicus [20]): 4.01 g; UI (Rattus norvegicus [9]): 0 |
